STAT3 activator = activators of IL-6 induced STAT3 signaling; U3A cells, IL-6 STAT3-luciferase reporter, luminescence; 100% = signal with IL-6 EC80 alone; activation (% of control), % at 5.6 µM; actives 0.91% (n = 190,000); AID 871;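 active = activation above the screen-wide mean of compound activation plus 3 SD, cut at about 130% in these data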
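Test system: Human STAT1-deficient U3A cells with stable STAT3-luciferase reporter | Also added: Interleukin-6, 33 ng/mL | Timing: Compound pre-incubation 1 h before IL-6, then 6 h stimulation at 37 °C | Technique: Luciferase reporter luminescence | Read-out: Percent of IL-6-only median luminescence | Benchmarks: IL-6-only wells as 100% reference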
STAT1 blocker = STAT1 signaling inhibition | actives 0.35% (n = 200,000) | inhibition, % at 5.5 µM | NIH 3T3 STAT1-luciferase reporter, IFN-gamma, luminescence;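 active = inhibition above a set limit, the mean inhibition across all tested compounds plus 3 SD, cut at about 34% in these data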
STAT3 inh = inhibitors of IL-6 induced STAT3 signaling; U3A cells, IL-6 STAT3-luciferase reporter, luminescence; host cell line lacks STAT1; inhibition, % at 5.5 µM; actives 0.89% (n = 190,000);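 active = inhibition above the mean inhibition across all screened compounds plus 3 SD, cut at about 44% in these data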
NF-kB neuron act = raises NF-kB expression in human neuronal cells; NF-kB reporter expression; stronger effect = higher value; fold change at 12.5 µM; actives 1.6% (n = 190,000); AID 1239; in the data active = fold change above about 3.3
STAT1 activator = STAT1 signaling activation; NIH 3T3 STAT1-luciferase reporter, IFN-gamma, luminescence; 100% = IFN-gamma alone, no compound; activation (% of control), % at 5.5 µM; actives 2.6% (n = 200,000);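 active = activation above the screen-wide mean activation plus 3 SD, cut at about 130% in these data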
APP 5'UTR act = activates APP 5'UTR luciferase reporter | SH-SY5Y APP 5'UTR luciferase reporter, luminescence; zero percent = DMSO vehicle wells | activation, % at 2 µM | actives 1% (n = 190,000);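 active = activation above a set limit, based on mean plus 3 SD of controls, cut at about 140% in these data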
STAT1 act conf = STAT1 activation, confirmation assay. activation (% of control), % at 5.7 µM. shares compounds with STAT1 activator. actives 97% (n = 1,200). NIH 3T3 STAT1-luciferase reporter, IFN-gamma potentiation, luminescence; 100% = IFN-gamma EC80 alone, no compound;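 active = activation above a set limit carried over from the earlier primary STAT1 screen, cut at about 140% in these data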
NFkB act = NF-kappaB activation in STAT1 activator counter-screen. shares compounds with STAT1 activator. HEK293T NF-kB luciferase reporter, TNF-alpha stimulated, luminescence; 100% = TNF-alpha with vehicle only. activation (% of control), % at 5.7 µM. actives 43% (n = 1,200). AID 1306;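 active = activation above the mean of solvent-only control wells plus 3 SD, set per campaign, cut at about 130% in these data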;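 note: TNF-alpha given at a submaximal dose yielding about 80% of full reporter signal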
STAT3 act 2 = activates human STAT3, counter-screen to STAT1 activators; shares compounds with STAT1 activator; U3A cells STAT3-luciferase reporter, IL-6, luminescence; cells lack STAT1; 100 = IL-6 alone, no compound effect; activation (% of control), % at 5.7 µM; actives 46% (n = 1,200); AID 1316;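 active = activation above the solvent-only control well mean plus 3 SD, set per plate batch, cut at about 110% in these data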;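 note: higher means more STAT3 reporter activation so hits are non-selective activators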
A number is an active result. Shown are actives, neighbours in structure and some others; about 4.9% of the full set was active somewhere.

For Nc1c(C(=O)O)cnc2c(-c3ccc(Cl)cc3)cnn12 the results were STAT3 activator inactive, STAT1 blocker inactive, STAT3 inh inactive, NF-kB neuron act 4.9, STAT1 activator 194, APP 5'UTR act inactive, STAT1 act conf 219, NFkB act inactive and STAT3 act 2 152.
`C/C(=N/NC(N)=S)c1ccc(Br)s1` gave STAT3 activator inactive, STAT1 blocker inactive, STAT3 inh inactive, NF-kB neuron act inactive, STAT1 activator inactive and APP 5'UTR act inactive.
For O=C(/C=C/Nc1ccc(Nc2ccccc2)cc1)c1cccs1 the results were STAT3 activator inactive, STAT1 blocker inactive, STAT3 inh inactive, NF-kB neuron act inactive, STAT1 activator 162.5, APP 5'UTR act inactive, STAT1 act conf 166.1, NFkB act 140.3 and STAT3 act 2 inactive.
Cn1cc(-c2nnc(-c3ccccc3)o2)c2ccccc21 was read as STAT3 activator inactive, STAT1 blocker inactive, STAT3 inh inactive, NF-kB neuron act 5.18, STAT1 activator 158.7, APP 5'UTR act inactive, STAT1 act conf 258.3, NFkB act inactive and STAT3 act 2 129.5.
O=S(=O)(Nc1nc2ccccc2nc1N1CCc2ccccc2C1)c1ccc(Br)cc1 was read as STAT3 activator inactive, STAT1 blocker inactive, STAT3 inh inactive, NF-kB neuron act inactive, STAT1 activator 158.0, APP 5'UTR act inactive, STAT1 act conf 180.8, NFkB act inactive and STAT3 act 2 133.4.
Screening CC(C)C(=O)Nc1sc2c(c1C#N)CCCCC2 returned STAT3 activator inactive, STAT1 blocker inactive, STAT3 inh inactive, NF-kB neuron act inactive, STAT1 activator inactive and APP 5'UTR act inactive.
`COC(=O)CC1C(=O)NCCN1C(=O)CSc1nnnn1-c1ccc(Cl)cc1` (stereo not drawn) gave STAT3 activator inactive, STAT1 blocker inactive, STAT3 inh inactive, NF-kB neuron act inactive, STAT1 activator inactive and APP 5'UTR act inactive.
For CC(=O)Nc1ccc2c(c1)OCO2 the results were STAT3 activator inactive, STAT1 blocker inactive, STAT3 inh inactive, NF-kB neuron act inactive, STAT1 activator inactive and APP 5'UTR act inactive.
For O=C(CN1CCCc2ccccc21)N/N=C/c1c(O)ccc2ccccc12 the results were STAT3 activator inactive, STAT1 blocker inactive, STAT3 inh inactive, NF-kB neuron act inactive, STAT1 activator inactive and APP 5'UTR act inactive.
O=C(C1CCC(C(=O)N2CCc3ccccc32)CC1)N1CCc2ccccc21 (stereo not drawn) was read as STAT3 activator inactive, STAT1 blocker inactive, STAT3 inh inactive, NF-kB neuron act inactive, STAT1 activator inactive and APP 5'UTR act inactive.
For Cc1ccc(C)c(N2CCN(c3cnn(-c4nc5ccccc5s4)c(=O)c3Cl)CC2)c1 the results were STAT3 activator inactive, STAT1 blocker inactive, STAT3 inh inactive, NF-kB neuron act inactive, STAT1 activator 156.0, APP 5'UTR act inactive, STAT1 act conf 181.9, NFkB act inactive and STAT3 act 2 inactive.
`O=C(CCS(=O)(=O)c1cccs1)Nc1ccc(C(=O)NCc2cccs2)cc1` gave STAT3 activator inactive, STAT1 blocker inactive, STAT3 inh inactive, NF-kB neuron act inactive, STAT1 activator inactive and APP 5'UTR act inactive.
For Cc1ccc(NC(=O)Nc2ccc(Cl)cn2)cc1 the results were STAT3 activator inactive, STAT1 blocker inactive, STAT3 inh inactive, NF-kB neuron act inactive, STAT1 activator 172.4, APP 5'UTR act inactive, STAT1 act conf 171.0, NFkB act inactive and STAT3 act 2 inactive.

High-throughput results as filed in PubChem.
